Screening data deposited in PubChem by The Scripps Research Institute Molecular Screening Center.
TDP2 inh – human TDP2 enzyme inhibitors, primary screen, biochemical, epi absorbance, recombinant enzyme | Tyrosyl-DNA phosphodiesterase 2 (Homo sapiens), O95551 | T5PNP hydrolysis, p-nitrophenol absorbance 415 nm | inhibition, % at 12.8 µM | 370,000 tested, 0.34% active;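 active = inhibition above the mean of all tested compounds plus 3 SD, set per campaign, cut at about 25% in these data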;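 also: 0% = DMSO with enzyme and 100% = buffer with substrate but no TDP2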
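test system = human TDP2 enzyme | input = TDP2 enzyme at 120 nM final | medium = 50 mM Tris-HCl pH 7.5 with Mg2+, KCl, DTT, BSA | also added = T5PNP substrate, 5 mM | times = 2 h at 37 °C | technique = epi absorbance | benchmarks = high control without enzyme, low control DMSO plus TDP2 | replication = each compound tested once, singlicate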
MBD2 DNA inh – inhibitors of MBD2 binding to methylated DNA, primary screen, biochemical, TR-FRET, DNA-binding domain, human. 370,000 tested, 0.31% active. AID 686964, 2013. MBD2 binding to methylated oligonucleotide. inhibition, % at 4.4 µM. Methyl-CpG-binding domain protein 2 (Homo sapiens), Q9UBB5; in the data active = inhibition above about 13%
LEDGF integ inh – blockers of LEDGF/p75-dependent integrase strand transfer – biochemical, TR-FRET, high throughput, primary screen; inhibition, % at 3.7 µM; HIV-1 integrase (with human LEDGF/p75); 370,000 tested, 0.64% active; TR-FRET IN-LEDGF/p75 DNA integration, Eu/Cy5;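 active = inhibition above the screen-wide mean plus 3 SD, cut at about 13% in these data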;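 also: signal is the Cy5 over europium emission ratio at 671 and 618 nm; 0% = plate median of compound wells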
PRMT1 FP inh – PRMT1 methyltransferase inhibitors, primary screen, biochemical, fluorescence polarization; Protein arginine N-methyltransferase 1 (Homo sapiens), Q99873; recombinant PRMT1, activity-based probe fluorescence polarization; inhibition, % at 2.79 µM; 370,000 tested, 1.3% active;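 active = inhibition above about 21% made by adding two undisclosed values, limit read from the data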
Target sequence (Q99873 whole entry, looked up): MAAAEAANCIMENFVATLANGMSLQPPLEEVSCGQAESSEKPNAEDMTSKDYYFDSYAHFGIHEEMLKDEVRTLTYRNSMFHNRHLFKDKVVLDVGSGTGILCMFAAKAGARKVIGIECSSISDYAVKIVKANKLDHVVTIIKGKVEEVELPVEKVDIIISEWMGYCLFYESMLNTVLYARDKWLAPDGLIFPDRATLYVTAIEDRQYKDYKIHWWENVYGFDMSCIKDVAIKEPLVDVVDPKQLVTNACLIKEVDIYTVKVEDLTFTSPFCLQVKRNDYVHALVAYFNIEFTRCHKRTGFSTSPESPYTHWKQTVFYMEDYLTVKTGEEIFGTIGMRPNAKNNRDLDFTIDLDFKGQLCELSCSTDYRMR
UHRF1 binding – UHRF1 methylated DNA binding inhibitors, primary screen, counter-screen for MBD2 inhibitor project, biochemical, TR-FRET, human UHRF1, single concentration; UHRF1 binding to methylated oligo; AID 687016, 2013; 370,000 tested, 0.75% active; inhibition, % at 4.4 µM; in the data active = inhibition above about 21%;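 also: UHRF1 SRA domain binding a hemimethylated CpG hairpin DNA probe; 0% = median of test compound wells and 100% = reference inhibitor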
SIAE inh – human SIAE inhibitors, primary screen, biochemical, fluorescence polarization, FP-Rh probe, 1536-well HTS; Sialate O-acetylesterase (Homo sapiens), Q9HAT2; 370,000 tested, 0.69% active; SIAE FP-Rh probe binding; inhibition, % at 9.66 µM;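 active = inhibition above a cutoff: mean of compounds within the control limits plus 3 SD of those, cut at about 17% in these data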;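 also: 0% = plate median of compound wells and 100% = probe without SIAE protein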
An asterisk follows results filed as active. Shown are actives, neighbours in structure and some others; about 3.3% of the full set was active somewhere.

SMILES | TDP2 inh | MBD2 DNA inh | LEDGF integ inh | PRMT1 FP inh | UHRF1 binding | SIAE inh
C=CC[C@]1(O)C(=O)N(c2ccccc2)c2ccccc21 | 4.0 | 0.4 | -0.9 | 4.3 | 2.7 | 5.5
O=C(NNc1nc(-c2ccccc2)cs1)c1ccccc1 | -8.9 | -1.6 | -1.2 | 3.1 | -1.4 | 0.7
Cc1cc(C)cc(OC[C@@H](O)CN2CCC(C(O)(c3ccccc3)c3ccccc3)CC2)c1 | 0.9 | 1.3 | 1.2 | -7.3 | -0.5 | 2.2
Oc1ccc2c(c1)C1CCCC1(N1CCOCC1)O2 (stereo not given) | 4.9 | 1.8 | 31.1* | 27.2* | 13.9 | 8.9
CCCCOCCCNC(=O)C[C@@H]1C(=O)N(Cc2ccc(OC)cc2)C2=CCN(C(=O)OC(C)(C)C)C[C@]21C(=O)OCC | 4.8 | 2.8 | -3.3 | -4.5 | 0.1 | 7.2
COC(=O)c1ccccc1NC(=O)c1onc(C)c1Cl | -7.8 | 2.4 | 2.2 | 1.9 | -2.2 | -5.2
COc1ccc(-c2ccc(C(=S)N3CCN(C(C)=O)CC3)o2)cc1 | 8.8 | -5.8 | 1.2 | 22.3* | -2.1 | 1.8
CC1(C)c2ssc(=S)c2-c2ccccc2N1C(=O)c1ccco1 | 1.8 | -2.1 | 2.6 | 0.6 | -1.2 | 22.0*
CNC(=S)N/N=C/c1ccc(-c2cccc(C(=O)O)c2)o1 | 9.1 | 0.1 | 4.0 | 2.7 | -1.4 | 7.4
COc1ccc(NC(=S)N2CCC(C(=O)c3ccc(C)cc3)CC2)c(OC)c1 | 1.2 | 2.2 | -7.7 | 0.3 | 25.5* | 3.2
COc1ccc(C2C(C(=O)N3CCN(c4ccccc4Cl)CC3)CC(=O)N2c2ccc(OC)cc2)cc1 (stereo not given) | 2.2 | -0.1 | -1.3 | 0.8 | -0.1 | 1.9
O=C(c1ccc(CNS(=O)(=O)c2ccccc2)cc1)N1CCN(c2ccccn2)CC1 | 3.6 | 13.1 | 3.1 | -1.8 | 23.1* | 1.9
CCN1CCC(O)(/C=C/c2ccc(C(C)C)cc2)C(C(=O)/C=C/c2ccc(C(C)C)cc2)C1 (stereo not given) | 2.8 | -2.4 | -2.6 | 23.6* | -0.5 | 1.6
O=C(NNC(=O)c1ccc(Cl)c(Cl)c1)c1ccncc1 | 8.7 | 1.4 | -4.1 | 0.6 | -1.0 | 5.0
CCC(=O)OC1(C)C(=O)C=C2C=C(CCCC(=O)OC)OC=C2C1=O (stereo not given) | 9.9 | -3.7 | 15.8* | 19.4 | 1.4 | 8.3
O=C(CCCN1C(=O)/C(=C\c2cccs2)SC1=S)Nc1cccc(C(=O)O)c1 | -11.6 | -4.8 | -1.1 | -2.8 | -1.3 | 1.5
COc1ccc(NC(=O)n2ncc3c(C)cccc32)cc1 | 9.6 | 1.5 | -2.2 | 0.1 | -0.8 | -0.5
Cc1cccc(C2C3=C(Nc4[nH]n(-c5ccccc5)c(=O)c42)c2ccccc2C3=O)c1 (stereo not given) | -11.4 | -15.8 | 2.9 | 21.4* | -12.0 | 20.3*
Cc1ccc(C(=O)NCC(=O)N(C)CC(=O)Nc2c(Cl)cccc2Cl)s1 | -15.3 | -4.6 | -1.3 | -3.0 | 22.9* | -1.5
C=CCN1C(=O)[C@@H](CC(=O)N2CCCC2)[C@]2(C(=O)OCC)CCCCC/C=C/12 | -3.7 | -3.0 | -0.2 | 2.3 | 3.0 | 5.2
O=c1oc2ccccc2c(NCCO)c1[N+](=O)[O-] | -9.6 | 1.2 | 1.0 | 1.0 | 40.6* | -0.1
CCCC(=O)N(c1ccc2oc(C)c(C(C)=O)c2c1)S(=O)(=O)c1ccc(C(=O)O)cc1 | 10.9 | 3.9 | 0.7 | 0.7 | -0.5 | -13.6
COc1ccc(OC)c(S(=O)(=O)N2CCCCC2C(=O)N2CCN(Cc3ccc(F)cc3)CC2)c1 (stereo not given) | -1.6 | 0.2 | 0.3 | 5.0 | -0.9 | -1.0
COCCCN1C(=O)[C@H](CC(=O)NCc2cccs2)[C@]2(C(=O)OC)CCCCC=C12 | 2.6 | 3.2 | -3.0 | 1.8 | -3.7 | -2.9
Cc1[nH]c2ccccc2c1/C=N/NC(=O)c1cc(C(C)C)[nH]n1 | 8.2 | 2.4 | -2.8 | 2.8 | 25.0* | 1.4
SMILES | TDP2 inh | MBD2 DNA inh | LEDGF integ inh | PRMT1 FP inh | UHRF1 binding | SIAE inh
CC(=O)N=C1SC2CS(=O)(=O)CC2N1c1c(Cl)cccc1Cl (stereo not given) | 0.2 | -1.8 | -2.0 | 0.8 | 23.8* | 1.3
COC1=C[C@H](C(=O)NCc2ccc(Cl)cc2)C(C)C(c2ccccc2)CC1=O (stereo not given in full) | -0.6 | -4.5 | -2.4 | 1.3 | 0.1 | 1.7
O=C(Nc1nncs1)c1cccnc1Cl | 11.8 | 10.1 | -0.9 | 1.4 | 24.9* | 6.5
COC(=O)C1CN(Cc2ccc(OC)cc2)CCS(=O)(=O)N1Cc1ccc(OC)cc1 (stereo not given) | 0.9 | 1.7 | 0.2 | 5.2 | -0.2 | 2.8
Cc1cccc(C(=O)Nc2nc3ncccn3c2-c2ccccc2)c1 | 6.0 | 6.9 | 3.6 | -3.8 | 2.4 | -1.6
CCOCc1nnc(NC(=O)CS(=O)(=O)c2ccc(C)cc2)s1 | 8.0 | -0.5 | -3.0 | 3.2 | 25.8* | 5.2
O=C(OCC(=O)N1CCc2ccccc21)c1ccccc1F | -0.8 | 1.6 | 4.2 | -2.5 | 4.3 | 7.6
NCC12CC3CC(C1)CC(c1ccc(Cl)cc1)(C3)C2 | 0.8 | 4.8 | -4.2 | 2.3 | 21.1* | 1.6
Cc1cc(C(=O)COC(=O)c2cccnc2Cl)c(C)n1C | 2.2 | -4.5 | 34.5* | 0.9 | -0.5 | -0.9
Cn1ccc2c(N(Cc3ccccc3)Cc3ccccc3)cc3c(c21)C1CCC3C1 (stereo not given) | 6.5 | -6.3 | 6.2 | -0.5 | -6.5 | 10.2
O=C(Nc1ccccn1)c1ccc2c(=O)n3c(nc2c1)CCCCC3 | 2.1 | 10.5 | 8.6 | 1.1 | 20.9* | 14.3
CC1(C)C(C(=O)O)N2C(=O)C(NC(=O)Cc3ccccc3)C2S1=O (stereo not given) | 15.0 | 3.8 | -0.4 | 22.9* | -3.5 | 9.7
O=C(C1CCCN1S(=O)(=O)c1ccc(F)cc1)N1CCc2ccccc2C1 (stereo not given) | 4.5 | 2.8 | -3.1 | 4.7 | 4.0 | -1.9
O=C(C1CCCN(S(=O)(=O)c2cccs2)C1)N1CCN(Cc2ccccc2)CC1 (stereo not given) | 2.2 | 1.8 | 1.2 | -2.0 | 5.5 | 1.0
CN(CC(=O)Nc1c(Cl)cccc1Cl)C(=O)c1cccc(-n2cccc2)c1 | 15.1 | 7.4 | 2.8 | 0.9 | 22.8* | 3.7
CCOc1ccc(NC(=O)c2sc3nc(N4CCOCC4)c4c(c3c2N)CCCC4)cc1 | 3.5 | 2.2 | 0.5 | 17.0 | 14.1 | 9.5
